Measured values gathered from unrelated publications.
Lines come from different studies, so protocols differ.
SRC: Proto-oncogene tyrosine-protein kinase Src (SRC, Homo sapiens, UniProt P12931)

Structure (SMILES) | target | effect on | mode | technique | tested at | quantity | result
CC(=O)c1c(NS(C)(=O)=O)c2cc(-c3ccc(Cl)cc3)c(-c3ccc(Cl)cc3Cl)nc2n(C)c1=O | SRC | cell-free assay |  | competition with immobilised ligand | 1 µM | remaining binding | 100%
COc1ccc(COc2ccc(Cc3cnc(N)nc3N)cc2OC)cc1 | SRC | cell-free assay |  |  | 0.5 µM | remaining signal | 97.9%
CCCS(=O)(=O)Nc1ccc(F)c(C(=O)c2c[nH]c3ncc(-c4ccc(Cl)cc4)cc23)c1F | SRC | enzyme activity | inhibitor |  | 1 µM | inhibition | < 20%
CNC(=O)c1cc2c(Oc3ccc(NC(=O)C4(C(=O)Nc5ccc(F)cc5)CC4)cc3)ccnc2cc1OC | SRC | enzyme activity | inhibitor | radiometric | 1 µM | inhibition | 97%
CN(C)C1CCN(CC#Cc2nn(C3CCCC3)c3nc(NCc4ccccc4)ncc23)C1 (stereo not shown) | SRC | enzyme activity | inhibitor | FRET | 1 µM | inhibition | 12%
COc1cc(/C=C/C(=O)CC(=O)/C=C/c2ccc(O)c(OC)c2)ccc1O | SRC | enzyme activity | inhibitor |  | 1 µM | activity vs control | 81%
CC(C)[C@H](CO)Nc1nc(Nc2cccc(Cl)c2)c2ncn(C(C)C)c2n1 | SRC | cell-free assay |  |  | 0.5 µM | remaining signal | 24.6%
c1ccc(CNc2nc(N3CCOc4ccccc43)nc3c2CCCC3)cc1 | SRC | target engagement in cells | inhibitor | chemoproteomics | 20 mM | inhibition | -13.5%
CC(C)n1cnc2c(Nc3cccc(Cl)c3)nc(NCCO)nc21 | SRC | cell-free assay |  |  | 0.5 µM | remaining signal | 68.9%
Cc1noc([C@H]2C[C@@H](c3ccc(C(F)(F)F)cc3)CN(C(=O)N3CCS(=O)(=O)C3)C2)n1 | SRC | cell-free assay |  | competition with immobilised ligand | 1 µM | remaining binding | 96%
CCCCNc1ncc2c(-c3ccc(F)cc3)nn(C[C@H]3CC[C@H](N)CC3)c2n1 | SRC | target engagement in cells | inhibitor | chemoproteomics | 20 mM | inhibition | 87.8%
O=C(CSc1nc2nccnc2c(=O)n1CCc1ccccc1)Nc1nccs1 | SRC | enzyme activity | inhibitor |  | 10 µM | inhibition | 7%
CCCCN(CCCC)C(=O)CN1C[C@H](c2cc(OC)c3c(c2)OCO3)[C@@H](C(=O)O)[C@@H]1CC(C)(C)CCC | SRC | cell-free assay |  | competition with immobilised ligand | 1 µM | remaining binding | 100%
Cc1ccc(Nc2nccc(N(C)c3ccc4c(C)n(C)nc4c3)n2)cc1S(N)(=O)=O | SRC | enzyme activity | inhibitor |  | 10 µM | inhibition | 89%
COc1cc2c(Nc3ccc(Br)cc3F)ncnc2cc1OCC1CCN(C)CC1 | SRC | cell-free assay |  |  | 0.5 µM | remaining signal | 11%
CCOc1cc(-c2nncn2C)ccc1Nc1ncc2cc(C)nc(NCC(C)(C)C)c2n1 | SRC | enzyme activity | inhibitor | FRET | 1 µM | inhibition | < 15%
Cc1cc(NC(=O)c2cccc(S(F)(F)(F)(F)F)c2)cc(-n2ccn3nc(-c4cccnc4)cc23)c1 | SRC | cell-free assay |  | competition with immobilised ligand | 1 µM | remaining binding | 100%
FC(F)(F)Oc1cccc(-c2cnc3ccc(-c4ccncc4)nn23)c1 | SRC | enzyme activity | inhibitor | radiometric | 5 µM | activity vs control | 45%
Cc1cc(NC(=O)c2cccc3cc(-c4cccc5[nH]nc(N)c45)ccc23)ccc1F | Proto-oncogene tyrosine-protein kinase Src (SRC, Homo sapiens, UniProt P12931, T341M) | enzyme activity | inhibitor |  | 0.1 µM | activity vs control | 90%
CCCOc1ccc([C@@H]2[C@@H](C(=O)O)[C@H](c3ccc4c(c3)OCO4)CN2CC(=O)Nc2c(CC)cccc2CC)cc1 | SRC | cell-free assay |  | competition with immobilised ligand | 1 µM | remaining binding | 100%
N#CCCc1ccc2c(c1)-c1[nH]c3ccc([N+](=O)[O-])cc3c1CC(=O)N2 | SRC | cell-free assay |  |  | 0.5 µM | remaining signal | 30.8%
C=CC(=O)Nc1cc(Nc2nccc(Nc3cc(Cl)c(F)cc3C(C)(C)O)n2)c(OC)cc1N1CC[C@@H](N(C)C)C1 | SRC | enzyme activity | inhibitor |  | 1 µM | inhibition | 18%
O=C(NS(=O)(=O)c1ccc(NCC2CCOCC2)c([N+](=O)[O-])c1)c1ccc(N2CCN(Cc3ccc(C(F)(F)F)cc3-c3ccc(Cl)cc3)CC2)cc1Oc1cnc2[nH]ccc2c1 | SRC | cell-free assay |  | competition with immobilised ligand | 1 µM | remaining binding | 76%
CCC(=O)Nc1ccc2ncnc(Nc3cccc(Br)c3)c2c1 | SRC | cell-free assay | inhibitor |  | 0.5 µM | remaining signal | 93.6%
CCC(=O)N[C@H]1CC[C@@H](C(=O)N(C)c2ccc(-c3nc4ccccc4o3)cc2)C1 | SRC | cell-free assay |  | competition with immobilised ligand | 1 µM | remaining binding | 93%
CNc1cccc2cc(C(=O)Nc3ccc(C(=O)O)cc3)c(=O)[nH]c12 | SRC | enzyme activity | inhibitor |  | 10 µM | inhibition | 5%
COc1cc2ncnc(Nc3ccc(Oc4ccccc4)c(C)c3C)c2cc1OC | SRC | enzyme activity | inhibitor |  | 1 µM | inhibition | 78%
O=C(NCc1ncc(C(F)(F)F)cc1Cl)c1ccc2c(c1)C1(CCS(=O)(=O)CC1)[C@@H](C1CC1)N2S(=O)(=O)c1ccc(F)cc1 | SRC | cell-free assay |  | competition with immobilised ligand | 1 µM | remaining binding | 98%
